Published values collected from several papers.
Compare with care: the assays were run in different laboratories.
Target: Serine/threonine-protein kinase PLK1 (PLK1, Homo sapiens, UniProt P53350)

Compound	read-out	mode	technique	concentration	endpoint	result
Cn1cncc1[C@@](O)(COc1ccc(C#N)cc1-c1ccc(OC(F)(F)F)cc1)c1ccc(C#N)cc1	cell-free assay	–	competition with immobilised ligand	1 µM	remaining binding	83%
Cc1nn(C)cc1-c1nc2c(N3CCN(Cc4ccc(Cl)cc4)CC3)c(Cl)cnc2[nH]1	binding	–	competition with immobilised ligand	1 µM	remaining binding	100%
Cn1cc(-c2cccc(N3CCc4c(sc5c4CC(C)(C)C5)C3=O)c2CO)cc(Nc2ccncn2)c1=O	enzyme activity	inhibitor	–	1 µM	inhibition	4%
N#CC1(c2ccccn2)CCN(Cc2cc(C(=O)O)c(=O)n3ccccc23)CC1	cell-free assay	–	competition with immobilised ligand	1 µM	remaining binding	70%
COc1ncccc1-c1cnn2ccc(N3CCN(C(=O)OC(C)C)CC3)nc12	binding	–	competition with immobilised ligand	1 µM	remaining binding	100%
Cn1cc(-c2cc(F)cc(N3CCn4c(cc5c4CCCC5)C3=O)c2CO)cc(Nc2ccc(N3CCN(C4COC4)CC3)cn2)c1=O	enzyme activity	inhibitor	–	0.1 µM	inhibition	11%
C#Cc1n[nH]c2c(-c3cn([C@@H](C)c4ccccn4)c(=O)[nH]c3=O)cc(F)cc12	enzyme activity	inhibitor	–	0.1 µM	inhibition	2.9%
O=c1[nH]c2ccccc2n1C1CCN(Cc2ccc(-c3[nH]c4cc5ncnc5cc4nc3-c3ccccc3)cc2)CC1	cell-free assay	–	–	0.5 µM	remaining signal	109%
C#Cc1n[nH]c2c(-c3cn([C@@H](C)c4ccccc4)c(=O)[nH]c3=O)cc(F)cc12	enzyme activity	inhibitor	–	0.1 µM	inhibition	2.9%
CC(C)(C)c1cc(C=C(C#N)C#N)cc(Br)c1O	enzyme activity	inhibitor	–	0.5 µM	remaining activity	92.3%
Nc1ncc(-c2nc(N3CCOCC3)nc(N3CCOCC3)n2)c(C(F)F)n1	binding	–	competition with immobilised ligand	10 µM	remaining binding	66%
